INS-1E ATP HTS – protection of INS-1E cells from cytokine death, primary screen, ATP luminescence, single point; INS-1E cytokine-induced death, 48 h; normalised: neutral wells 0, positive control 100; protection from cytokine-induced ATP loss, % at 10 µM; 20,000 compounds, 0.1% hits;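 active = mean replicate protection from cytokine-induced ATP loss at least 50% and at least 75% of replicates each reaching 50%; inconclusive = meets only one of the two criteria, mean or replicate share; inactive = fails both the mean and replicate share criteria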
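Assay system: INS-1E rat insulinoma cells. Amount: 8000 cells per well. Medium: phenol-red-free RPMI with 5% fetal bovine serum. Reagent: IL-1β, TNF-α and IFN-γ cytokine mix. Doses: one compound concentration, pin transfer. Schedule: 48 h co-treatment, 10 min post-lysis read. Detection: CellTiter-Glo luminescence measuring cellular ATP.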
A1 apoptosis 2 – A1 inhibitors via caspase activation, primary screen, cell-based, luminescence, HTS, two replicates | MEF A1-2A-BIM cells, caspase-Glo luminescence, 3 h; percent of clofoctol response, DMSO zero | caspase activation, % (test concentration not listed) | 24,000 tested, under 10 active | AID 2465, 2010; in the data active = caspase activation above about 5.9%; inconclusive = no clear call, values can overlap the other calls; inactive = below about 2.2%
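Evaluation: Caspase-3/7 activity from luminescence increase | Assay system: A1-2A-BIM mouse embryonic fibroblasts | Quantity: 2500 MEF cells/well | Medium: RPMI-1640 plus 10% FBS | Detection: Caspase-Glo 3/7 luminescence, 1 h at room temperature | Dosing: 50 nL compound per well, pinned | Timing: Cells settled overnight, compound exposure 3 h at 37 °C, 5% CO2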
T cruzi intra – inhibitors of intracellular Trypanosoma cruzi, primary screen, cell-based, plate reader, single point, set 2; intracellular Trypanosoma cruzi in host cells; activity score (inhibition), % at 5.01 µM; 22,000 compounds, 4.9% hits; in the data active = activity score above about 55%; inconclusive = no clear call, values can overlap the other calls;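 note: parasites and compound incubated about four days before reading; 0% = median of neutral control wells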
Starred values were filed as active, the others as inactive; ? = inconclusive; . = no result shown. Shown is part of a subset that was picked to be rich in hits.

SMILES	INS-1E ATP HTS	A1 apoptosis 2	T cruzi intra
O=C(N/N=C/c1cccnc1Br)c1ccccc1O	-30.0	.	-13.0
Cc1ccc(S[C@]2(C(=O)NCc3ccccc3)CC(=O)N(C3CCCCC3)[C@@H]2c2ccc(CO)cc2I)cc1	.	-0.3	.
C=CCOc1ccccc1/C=N/NC(=O)c1ccccc1O	11.8	-1.9	-5.0
C[C@H](CO)N1C[C@H](C)[C@H](CN(C)C(=O)Nc2ccc(C(F)(F)F)cc2)Oc2c(NC(=O)Nc3ccc(C(F)(F)F)cc3)cccc2C1=O	-105.6	.	78.3*
O=C(N/N=C/c1ccc(F)c(Oc2ccccc2)c1)c1ccccn1	-0.7	-4.3	5.1
COc1cc(/C=N/NC(=O)c2ccccc2O)ccc1O	-31.2	.	-18.3
C[C@@H]1CN([C@@H](C)CO)C(=O)Cc2cc(NC(=O)Nc3cccc4ccccc34)ccc2O[C@@H]1CN(C)Cc1ccc(-c2ccccc2)cc1	1.0	.	49.9
COc1cccc(-c2cnc3c(c2)C(=O)N([C@H](C)CO)C[C@H](C)[C@H](CN(C)S(C)(=O)=O)O3)c1	.	0.6	3.6
CC(C)=CCC[C@@H](C)C/C=N/NC(=O)c1ccccn1	-0.8	-1.2	4.1
C[C@@H]1CN([C@@H](C)CO)C(=O)c2cccc(NC(=O)Nc3ccc(C(F)(F)F)cc3)c2O[C@@H]1CN(C)C(=O)Nc1ccc(C(F)(F)F)cc1	-107.9	.	87.9*
C[C@H](CO)N1C[C@H](C)[C@@H](CN(C)CC2CC2)Oc2c(NC(=O)CCCCCC(=O)Nc3ccccc3N)cccc2C1=O	5.7	0.4	72.4*
C[C@H](CO)N1C[C@H](C)[C@H](CN(C)C)Oc2c(NC(=O)CCCCCC(=O)Nc3ccccc3N)cccc2C1=O	17.4	0.2	-56.3
COc1ccc(S(=O)(=O)Nc2cccc3c2O[C@H](CN(C)Cc2ccc(C(=O)O)cc2)[C@H](C)CN([C@H](C)CO)C3=O)cc1	3.7	0.9	-12.9
CCCCN(CCCC)c1ccc(/C=N/NC(=O)CCCCCCC(=O)Nc2ccccc2O)cc1	-10.8	.	17.4
C[C@@H]1CN([C@H](C)CO)C(=O)c2cccc(NC(=O)Nc3ccc4c(c3)OCO4)c2O[C@H]1CN(C)Cc1ccc(C(F)(F)F)cc1	-7.1	0.2	9.4
C[C@@H]1CN([C@@H](C)CO)C(=O)c2cccc(NC(=O)Nc3ccc(C(F)(F)F)cc3)c2O[C@@H]1CN(C)Cc1ccc(Cl)c(Cl)c1	-31.4	-0.1	79.2*
C[C@@H]1CCCCO[C@H](CN(C)C(=O)Nc2ccc(C(F)(F)F)cc2)[C@@H](C)CN([C@H](C)CO)C(=O)c2cc(NC(=O)Nc3ccc(F)cc3)ccc2O1	-16.4	0.3	65.2*
C[C@H](CO)N1C[C@H](C)[C@H](CN(C)Cc2ccc(C(F)(F)F)cc2)Oc2ccc(NC(=O)Cc3ccccc3)cc2CC1=O	5.9	-0.1	?
C[C@@H]1CN([C@H](C)CO)C(=O)Cc2cc(NS(=O)(=O)c3ccc(Cl)cc3)ccc2O[C@H]1CN(C)Cc1ccc(C(=O)Nc2ccccc2N)cc1	5.4	.	69.0*
COc1ccc(Br)c(/C=N/NC(=O)c2ccc(C(=O)NO)cc2)c1	27.9	0.1	3.4
C[C@H]1CN([C@@H](C)CO)C(=O)c2cc(NC(=O)NC3CCCCC3)ccc2O[C@H]1CN(C)Cc1ccc2c(c1)OCO2	5.2	-0.2	58.4*
COc1ccc(NC(=O)Nc2cccc3c2O[C@@H](CN(C)S(=O)(=O)c2ccccc2)[C@@H](C)CN([C@H](C)CO)C3=O)cc1	-9.3	-0.3	-3.0
C[C@H]1CN([C@@H](C)CO)C(=O)c2cccc(NS(=O)(=O)c3cn(C)cn3)c2O[C@@H]1CN(C)CC1CC1	12.2	0.9	-10.9
O=C(N/N=C/c1ccc(O)c2ccccc12)c1ccccc1O	-19.0	-7.4	-16.0
C[C@H](CO)N1C[C@H](C)[C@H](CN(C)Cc2ccccc2)Oc2ccc(N(C)C)cc2C1=O	1.6	-0.5	-3.7
SMILES	INS-1E ATP HTS	A1 apoptosis 2	T cruzi intra
C[C@@H]1CN([C@@H](C)CO)C(=O)Cc2cc(NC(=O)Nc3cccc4ccccc34)ccc2O[C@@H]1CN(C)Cc1ccncc1	-0.7	-0.7	51.1
O=C(N/N=C/c1cc(Br)cc(Br)c1O)c1ccccc1O	-125.3	-6.9	83.1*
C[C@@H]1CN([C@H](C)CO)C(=O)c2cccc(NC(=O)Nc3ccc(C(F)(F)F)cc3)c2O[C@H]1CN(C)C(=O)Nc1ccc(C(F)(F)F)cc1	-70.7	-0.4	75.2*
Cc1ccccc1CN(C)C[C@@H]1OCc2cn(nn2)CCCC(=O)N([C@H](C)CO)C[C@@H]1C	.	-0.7	-12.8
C[C@H](CO)N1C[C@H](C)[C@@H](CN(C)Cc2ccc(Cl)c(Cl)c2)Oc2ccc(NC(=O)Nc3ccc(F)cc3)cc2CC1=O	.	-0.4	.
CC(C)(C)NC(=O)C(COCc1ccccc1)OC(=O)c1ccccc1 (stereo unspecified)	.	0.0	.
CC1(C)COC(CCC/C=N/NC(=O)c2ccc(C(=O)NO)cc2)OC1	33.1	-0.1	3.7
C[C@H]1CN([C@@H](C)CO)C(=O)c2cccc(NC(=O)c3ccncc3)c2O[C@@H]1CN(C)Cc1ccccc1	6.0	.	80.6*
O=C(O)CCCCCCC(=O)N/N=C/c1ccccc1[N+](=O)[O-]	-2.1	-1.6	-2.7
C[C@@H]1CN([C@H](C)CO)C(=O)c2cccc(NC(=O)Nc3cccc4ccccc34)c2O[C@H]1CN(C)C(=O)NC1CCCCC1	4.8	-1.3	10.1
C[C@@H]1CN([C@H](C)CO)C(=O)c2cccc(NS(=O)(=O)c3cn(C)cn3)c2O[C@@H]1CN(C)S(=O)(=O)c1ccc(F)cc1	2.9	-0.5	-46.3
C[C@H](CO)N1C[C@H](C)[C@H](CN(C)C(=O)NC2CCCCC2)Oc2ncc(-c3cccc(C(F)(F)F)c3)cc2C1=O	.	7.1*	?
C[C@@H]1CN([C@H](C)CO)C(=O)c2cc(NS(=O)(=O)c3cccs3)ccc2O[C@H]1CN(C)Cc1ccc(C(=O)Nc2ccccc2N)cc1	.	0.5	.
O=C1O[C@@H](c2ccccc2)[C@@H](c2ccccc2)N2[C@@H](c3ccc(OCCO)cc3)[C@]3(C(=O)Nc4ccccc43)[C@@H](C(=O)NC[C@H](O)c3ccccc3)[C@H]12	.	1.4	.
C[C@H]1CN([C@@H](C)CO)C(=O)Cc2cc(NC(=O)Nc3ccc(C(F)(F)F)cc3)ccc2O[C@@H]1CN(C)CC1CCCCC1	-41.6	0.4	63.2*
C[C@@H]1CN([C@@H](C)CO)C(=O)c2cccc(NC(=O)c3ccc(-c4nccs4)cc3)c2O[C@H]1CN(C)CC1CCCCC1	-43.3	1.1	64.0*

High-throughput results (PubChem BioAssay)
